Source: PubChem BioAssay (The Scripps Research Institute Molecular Screening Center)
A selection: hits, their analogues and other compounds. The true share with any hit is near 2.5%.
PRMT1 FP inh – inhibitors of human PRMT1 | Q99873 | recombinant PRMT1, activity-based probe fluorescence polarization | inhibition, % at 2.79 µM | 370,000 compounds, 1.3% hits;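 active = inhibition above about 21% made by adding two undisclosed values, limit read from the data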
Target sequence (Q99873 whole entry, looked up): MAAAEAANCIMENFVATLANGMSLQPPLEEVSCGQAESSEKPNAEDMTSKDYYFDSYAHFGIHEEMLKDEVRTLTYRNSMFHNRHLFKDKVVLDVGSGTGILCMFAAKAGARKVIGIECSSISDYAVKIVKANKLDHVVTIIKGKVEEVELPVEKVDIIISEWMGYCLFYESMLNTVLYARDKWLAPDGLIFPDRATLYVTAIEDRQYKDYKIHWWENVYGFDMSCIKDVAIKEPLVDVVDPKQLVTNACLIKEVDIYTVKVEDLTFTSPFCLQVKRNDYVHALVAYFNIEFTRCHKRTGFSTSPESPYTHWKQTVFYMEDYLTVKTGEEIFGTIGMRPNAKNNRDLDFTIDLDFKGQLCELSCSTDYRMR
PAD4 FP inh – blocks human protein arginine deiminase 4. Q9UM07. recombinant PAD4, RCA probe fluorescence polarization. inhibition, % at 6.36 µM. 330,000 compounds, 0.41% hits;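 active = percent inhibition above a cutoff equal to the mean of all tested compounds plus 3 SD, cut at about 15% in these data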
GSTO1 inh – GSTO1 inhibition, counter-screen for RBBP9 inhibitors; P78417; recombinant GSTO1, activity-based probe fluorescence polarization; inhibition, % at 5.96 µM; 300,000 compounds, 1.1% hits; AID 1974;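 active = inhibition above the campaign mean inhibition plus 3 SD, cut at about 35% in these data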
Target sequence (P78417 whole entry, looked up): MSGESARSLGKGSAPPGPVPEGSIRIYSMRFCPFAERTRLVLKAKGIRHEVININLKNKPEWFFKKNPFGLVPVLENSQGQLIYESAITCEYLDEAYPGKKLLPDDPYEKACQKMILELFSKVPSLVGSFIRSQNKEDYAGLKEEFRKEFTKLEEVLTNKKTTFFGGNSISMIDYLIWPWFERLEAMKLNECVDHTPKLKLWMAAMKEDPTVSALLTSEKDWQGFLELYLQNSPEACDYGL
CTSL1 counter – counter-screen for PFM18AAP inhibitors: inhibitors of F. hepatica cathepsin L1; 300,000 compounds, 0.49% hits; recombinant F. hepatica cathepsin L1, Z-Leu-Arg-MCA fluorescence; inhibition, % at 5.96 µM;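 active = inhibition above the mean of all tested compounds plus 3 SD, set per screening campaign, cut at about 17% in these data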
TDP2 inh – blocks human TDP2 phosphodiesterase activity | O95551 | recombinant TDP2, T5PNP hydrolysis, p-nitrophenol absorbance 415 nm | inhibition, % at 12.8 µM | 370,000 compounds, 0.34% hits;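 active = inhibition above the mean of all tested compounds plus 3 SD, set per campaign, cut at about 25% in these data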
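Test system: Human TDP2 enzyme | Reagent: 5 mM T5PNP | Compound dosing: 12.8 µM single point, 1% DMSO | Incubation: Enzyme reaction with compound for 2 h at 37 °C | Technique: p-Nitrophenol epi absorbance | Read-out: % inhibition relative to enzyme-containing and enzyme-free wells | Benchmarks: High control without enzyme, low control DMSO plus TDP2 | Replicates: Singlicate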
GSTO1 confirm – confirmation of human GSTO1 inhibitors; shares compounds with GSTO1 inh; recombinant GSTO1, probe fluorescence polarization; inhibition, % at 5.96 µM; 2,400 compounds, 54% hits; AID 2176;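 active = inhibition above the primary screen's cutoff, its mean inhibition plus 3 SD, cut at about 35% in these data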;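 also: loss of polarization as inhibitors block binding of rhodamine sulfonate ester activity probe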
GSTO1 recomb ABPP – inhibitors of recombinant human GSTO1 | shares compounds with GSTO1 inh | gel ABPP SE-Rh probe fluorescence | inhibition, % at 1 µM | 130 compounds, 30% hits | AID 463110;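 active = inhibition of the enzyme GSTO1 above about 75%, limit read from the data; inactive = inhibition below that limit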
Of the large screens only hits and unclear results are named; the others gave an inactive call (follow-up assays come after a bar, where shown).

COc1ccc(-n2c(SCC(=O)c3ccc4ccccc4c3)nnc2-c2ccccc2)cc1	none (no result: PAD4 FP inh, GSTO1 inh, CTSL1 counter)
CC1(OC(=O)C2CCCC2)C(=O)C=C2C=C(c3ccsc3)N(CC3CC3)C=C2C1=O (stereo unspecified)	GSTO1 inh 40.4 | GSTO1 confirm inactive
COc1ccc(C(C(=O)NC2CCCCC2)N(C(=O)CCl)c2ccc(C)cc2)cc1 (stereo unspecified)	GSTO1 inh 89 | GSTO1 confirm 95 | GSTO1 recomb ABPP 88
CC(=O)c1ccc(-n2c(CCC(=O)O)ccc2-c2ccccc2)cc1	none
C=CCN(C)CC#Cc1ccc(C)cc1	none (no result: PAD4 FP inh, GSTO1 inh, CTSL1 counter)
COc1ccc(-c2nnc3n2N=C(c2cccc([N+](=O)[O-])c2)CS3)cc1	none (no result: PAD4 FP inh, GSTO1 inh, CTSL1 counter)
Cc1sc(NC(=O)c2ccccc2)c(C(=O)NC(C)C)c1C	none
CC1Oc2cc3oc4c(O)c(O)ccc4c(=O)c3c(O)c2C1(C)C (stereo unspecified)	GSTO1 inh 44.6 (no result: PRMT1 FP inh, TDP2 inh) | GSTO1 confirm inactive
Nc1c(Cl)ncnc1N/N=C/c1cccc(O)c1	GSTO1 inh 45.1 | GSTO1 confirm inactive
Cc1ccc(S(=O)(=O)N[C@@H](Cc2ccccc2)C(=O)CCl)cc1	GSTO1 inh 45, CTSL1 counter 70 | GSTO1 confirm 55
O=C1C=CC(=O)C(C2=C3C(=O)N(CCc4ccccc4)CC(=O)N3CCC2)=C1	PRMT1 FP inh 88, GSTO1 inh 75 | GSTO1 confirm inactive
Cc1cccc(Cn2cc(COC(=O)Nc3ccc(F)cc3)nn2)c1	none (no result: PAD4 FP inh, GSTO1 inh, CTSL1 counter)
CCCC[C@H]1C2CC(OC(=O)Nc3cc(C)cc(C)c3)C(C2)[C@H]2CCCCN21 (stereo partly specified)	none (no result: PAD4 FP inh, GSTO1 inh, CTSL1 counter)
CCCC[n+]1ccn(C2=C([O-])c3ccccc3C(=O)/C2=N\S(=O)(=O)c2ccccc2)c1	GSTO1 inh 67.9 | GSTO1 confirm 65.8
Cc1ccc2nc(N3CCC(C(=O)O)CC3)nc(-c3ccccc3)c2c1	GSTO1 inh 54 | GSTO1 confirm 58
CC1(C)CC(=O)C(C(c2cc([N+](=O)[O-])ccc2Cl)C2C(=O)CC(C)(C)CC2=O)C(=O)C1	none
O=C(c1cccs1)[C@@H]1[C@@H]2C(=O)N(Cc3ccc4c(c3)OCO4)C(=O)[C@@H]2C2c3ccccc3C=CN21 (stereo partly specified)	GSTO1 inh 38 (no result: PRMT1 FP inh, TDP2 inh) | GSTO1 confirm inactive
CCNCc1ccccc1OCc1ccccc1	none
O=c1cc(CN2CCOCC2)c2ccc(O)c(O)c2o1	none
COc1ccc(Cn2c(NC(=O)c3ccccc3)nc(Cc3ccccc3)c2Cc2ccccc2)c(OC)c1	none (no result: PAD4 FP inh, GSTO1 inh, CTSL1 counter)
O=C(OC12CCCN(C1)/C(=C/c1ccc(Cl)cc1)C2)c1cccc(F)c1 (stereo unspecified)	none (no result: PAD4 FP inh, GSTO1 inh, CTSL1 counter)
Oc1ccc(NCc2ccccc2OCc2ccccc2)cc1	GSTO1 inh 84 | GSTO1 confirm inactive
O=[N+]([O-])c1ccc(Cl)c2c1C1C=CCC1C(c1ccccn1)N2 (stereo unspecified)	GSTO1 inh 39.3 | GSTO1 confirm inactive
COC(=O)c1ccc(CC(=O)c2c(C)cc(O)cc2O)o1	PRMT1 FP inh 24.4, GSTO1 inh 43.2 | GSTO1 confirm inactive
O[C@H](COc1cccc(Cl)c1)CN1CCC(C(O)(c2ccccc2)c2ccccc2)CC1	none (no result: PAD4 FP inh, GSTO1 inh, CTSL1 counter)
Cc1ccc(S(=O)(=O)C2CCN(c3nc(-c4cccs4)nc4ccccc34)CC2)cc1	none (no result: PAD4 FP inh, GSTO1 inh, CTSL1 counter)
CC(CN1CCC(O)CC1)c1ccccc1 (stereo unspecified)	none
CC(C)CC(NS(=O)(=O)c1cccc(C(=O)O)c1)C(=O)O (stereo unspecified)	GSTO1 inh 51 | GSTO1 confirm inactive
CN(C)c1nc(Cl)nc(N(C#N)CCOc2ccccc2)n1	GSTO1 inh 44.1 | GSTO1 confirm 69.0
CCOc1cccc(C(=O)Nc2ccc(N(CC)CC)cc2)c1	none
c1cc2c3c(cccc3c1)NC1(CCCCCC1)N2	GSTO1 inh 53 | GSTO1 confirm inactive
O=c1c(O)c(-c2cc(O)c(O)c(O)c2)oc2cc(O)cc(O)c12	PRMT1 FP inh 54, GSTO1 inh 79 | GSTO1 confirm 48
O=c1oc2ccccc2n1CSc1nc2ccccc2s1	none
COc1c(-c2ccc(O)c(O)c2)oc2cc(O)cc(O)c2c1=O	GSTO1 inh 41 | GSTO1 confirm inactive
C=CCn1c(SCC(=O)Nc2ccccc2-c2ccccc2)nnc1-c1ccccc1	none (no result: PAD4 FP inh, GSTO1 inh, CTSL1 counter)
O=C(CCN1C(=O)/C(=C\c2ccccc2F)SC1=S)N1CCCCC1	GSTO1 inh 47.0 | GSTO1 confirm inactive
COC(=O)C[C@@H]1CC[C@H]2[C@H](COc3ccc(NC(=O)Nc4ccc(Cl)cc4)cc3C(=O)N2C)O1	none (no result: PAD4 FP inh, GSTO1 inh, CTSL1 counter)
COc1ccc(/C=N/NC(=O)c2ccn[nH]2)cc1CSc1ccccn1	GSTO1 inh 46.7 | GSTO1 confirm inactive
Cc1coc2c1C(=O)C(=O)c1c-2ccc2c(C)cccc12	GSTO1 inh 97.4, CTSL1 counter 94.2 (no result: PRMT1 FP inh, TDP2 inh) | GSTO1 confirm 57.3
CCOC(=O)C1CCN(C(=O)c2c(C)oc3c2C(=O)c2ccccc2C3=O)CC1	GSTO1 inh 44 | GSTO1 confirm 48
O=S(=O)(O)c1cc(O)c2c(O)c(N=Nc3cc(Cl)ccc3O)c(S(=O)(=O)O)cc2c1	GSTO1 inh 62 (no result: PRMT1 FP inh, TDP2 inh) | GSTO1 confirm 73
Cc1ccc(-n2c(SCc3cccc4ccccc34)nnc2-c2ccccn2)cc1	none (no result: PAD4 FP inh, GSTO1 inh, CTSL1 counter)
CCOCC(=O)Nc1nnc(Cc2ccc(OC)cc2)s1	GSTO1 inh 39 | GSTO1 confirm inactive
COc1cc(CNc2ccc(N3CCCCC3)cc2)ccc1OCC(=O)NC(C)(C)C	GSTO1 inh 47 | GSTO1 confirm inactive
Cc1cc(C)c[n+](C2=C([O-])c3ccccc3C(=O)/C2=N\S(=O)(=O)c2cccs2)c1	GSTO1 inh 80.8 | GSTO1 confirm 87.5
CC(C)(C)c1ccc(/C=N/N2C(=O)CSC2=S)cc1	none
COc1cc(CNc2ccc(N3CCCC3)cc2)ccc1OCc1ccccc1F	GSTO1 inh 46 (no result: PRMT1 FP inh, TDP2 inh) | GSTO1 confirm 35
CC1(OC(=O)C2CCCC2)C(=O)C=C2C=C(c3ccsc3)N(CCc3c[nH]c4ccccc34)C=C2C1=O (stereo unspecified)	none (no result: PRMT1 FP inh, TDP2 inh)
O=S(=O)(c1ccc(Cl)cc1)N1CCC2(CC1)CO2	GSTO1 inh 96 | GSTO1 confirm 106 | GSTO1 recomb ABPP inactive
COc1ccc(C2(C)NC(=O)N(CC(=O)NCCC3=CCCCC3)C2=O)cc1OC (stereo unspecified)	GSTO1 inh 39.0 | GSTO1 confirm inactive
Cn1c(NC(=O)c2ccc(Cl)cc2)c(-c2ccccn2)c(=O)c2ccccc21	GSTO1 inh 44 | GSTO1 confirm inactive
O=C(NCCO)Nc1ccc2nsnc2c1	none
O=C(NCCO)Nc1ccc2nc(-c3ccco3)c(-c3ccco3)nc2c1	PAD4 FP inh 18, GSTO1 inh 65 (no result: PRMT1 FP inh, TDP2 inh) | GSTO1 confirm 42
